Measurements published in article PMC4002122 (Chemical Research in Toxicology, 2014).

What was measured:
[1] = Glucuronidation by human intestinal microsomes; assay type: in vitro ADME; settings: 0.25 mM substrate, 60 min
Procedure, shortened: (§1)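 Microsomes from individual human livers (10 donors), a pooled liver sample and hepatosomes, or from intestines (13 donors). Substrate dried from ethanol, redissolved in DMSO and sonicated. Incubated 37 °C, 60 min; ethanol stop, centrifuged. Glucuronides measured by reversed-phase HPLC-UV; nmol/mg/min, median and range.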

tubulin = settings: cited from earlier work
UGT1A8 = biological target: T1, UGT1A8 (Homo sapiens, UniProt Q9HAW9); test: Steady state kinetics of glucuronidation by recombinant UGT1A8; assay type: in vitro ADME
T1 sequence (Q9HAW9 26-530): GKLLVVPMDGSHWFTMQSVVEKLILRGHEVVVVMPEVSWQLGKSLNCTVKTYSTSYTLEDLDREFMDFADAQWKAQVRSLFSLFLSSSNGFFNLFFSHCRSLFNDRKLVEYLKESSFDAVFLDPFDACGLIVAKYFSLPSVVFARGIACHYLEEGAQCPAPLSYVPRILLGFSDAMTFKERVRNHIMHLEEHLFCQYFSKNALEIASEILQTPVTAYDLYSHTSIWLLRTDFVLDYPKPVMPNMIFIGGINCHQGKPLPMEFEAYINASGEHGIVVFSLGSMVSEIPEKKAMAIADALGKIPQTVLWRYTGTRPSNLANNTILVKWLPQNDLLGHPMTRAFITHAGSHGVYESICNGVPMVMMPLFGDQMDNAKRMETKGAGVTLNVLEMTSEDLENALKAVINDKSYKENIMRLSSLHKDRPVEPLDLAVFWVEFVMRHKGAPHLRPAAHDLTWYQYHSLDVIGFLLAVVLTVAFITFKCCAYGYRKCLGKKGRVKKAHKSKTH

UGT2B15 = biological target: T2, UGT2B15 (Homo sapiens, UniProt P54855); test: Screening of recombinant UGT2B15 for glucuronidation activity; assay type: in vitro ADME; settings: 250 μM substrate, 5 μg protein, 60 min, 37 °C
T2 sequence (P54855 24-530): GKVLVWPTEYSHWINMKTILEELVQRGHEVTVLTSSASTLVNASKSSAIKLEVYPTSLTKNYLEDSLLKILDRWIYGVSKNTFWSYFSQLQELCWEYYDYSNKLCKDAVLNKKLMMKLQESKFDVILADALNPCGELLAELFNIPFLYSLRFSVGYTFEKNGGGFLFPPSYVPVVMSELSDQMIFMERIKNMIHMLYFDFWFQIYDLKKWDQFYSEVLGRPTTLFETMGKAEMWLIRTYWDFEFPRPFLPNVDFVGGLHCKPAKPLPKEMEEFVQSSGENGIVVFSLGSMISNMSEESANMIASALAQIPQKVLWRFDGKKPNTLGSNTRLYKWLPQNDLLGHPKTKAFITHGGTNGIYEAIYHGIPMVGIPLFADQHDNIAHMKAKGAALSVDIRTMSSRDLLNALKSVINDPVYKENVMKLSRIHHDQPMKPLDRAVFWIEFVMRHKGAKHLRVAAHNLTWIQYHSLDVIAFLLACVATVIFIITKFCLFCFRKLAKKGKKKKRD
Procedure, shortened: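 UGT1A1, 1A3, 1A4 and 1A6–1A10 were His-tagged and expressed in baculovirus-infected Sf9 cells; UGT2B4, 2B7, 2B15 and 2B17 were commercial membranes run per supplier protocol. 5 μg membrane protein with 250 μM substrate, 2 mM UDP-GlcUA, Tris–HCl pH 7.4, MgCl2, saccharolactone, 2% DMSO; 37 °C, 60 min; no-substrate controls. Products measured by HPLC-UV/vis; β-glucuronidase hydrolysis separated O- from carboxyl glucuronides.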

[2] = Glucuronidation by human hepatic microsomes; assay type: in vitro ADME; settings: 60 min, 50 μg of human liver proteins, 0.25 mM substrate, 3 mM UDP-GlcUA
Procedure, shortened: as §1

Row | Structure (SMILES) | glucuronidation activity ([1]; donors HI27, HI28, HI29, and HI54) | metabolites produced ([1]; donors HI34, HI36, HI40, and HI41) | metabolites produced ([1]; remaining donors with activity) | antitubulin activity (tubulin) | NI-12a-COO-gluc formation (UGT1A8; COO-glucuronide) | kinetic model (UGT1A8; NI-12a-O-gluc formation) | Ks (UGT1A8; NI-12a-O-gluc formation, USI model) [µM] | metabolites produced ([1]; all other donors (than HI27, HI29, HI30)) | glucuronidation activity ([1]; donors HI27, HI29, and HI30) | glucuronidation activity (glucuronide formed) (UGT2B15) | NI-ST-05–N–O-gluc formation (UGT1A8; N–O-glucuronide) | metabolism with human liver microsomes [2]
1 | COc1ccc(/C=C(/C(=O)O)c2cc(OC)c(OC)c(OC)c2)cc1O [NI-12a, (E)-3-(3-hydroxy-4-methoxyphenyl)-2-(3,4,5-trimethoxyphenyl)acrylic acid] | failed to display glucuronidation activity | only one (the hydroxyl) metabolite | two (hydroxyl and carboxyl) metabolites | effective antitubilin agent | not produced | uncompetitive substrate inhibition and USI | 950 ± 449 |  |  |  |  | 
2 | COc1ccc(C=Cc2cc(OC)cc(OC)c2/C=N/O)cc1 [NI-ST-05, (E)-2,4-dimethoxy-6-(4-methoxystyryl)benzaldehyde oxime] |  |  |  |  |  |  |  | one metabolite | failed to display glucuronidation activity | inactive | not produced | 
3 | COc1cc(/C=C/c2cc([N+](=O)[O-])c(O)c([N+](=O)[O-])c2)cc(OC)c1 [DNR-1, (E)-4-(3,5-dimethoxystyryl)-2,6-dinitrophenol] |  |  |  |  |  |  |  |  |  | No activity |  | not metabolized
